The values that follow come from ChEMBL document CHEMBL1148568, “Synthesis and biological evaluation of 3-ethylidene-1,3-dihydro-indol-2-ones as novel checkpoint 1 inhibitors” (Bioorg Med Chem Lett, 2006).

Each structure is given as a SMILES string.

Test [1] addresses T1, Serine/threonine-protein kinase Chk1 (Homo sapiens, UniProt O14757).
T1 sequence (O14757 whole entry): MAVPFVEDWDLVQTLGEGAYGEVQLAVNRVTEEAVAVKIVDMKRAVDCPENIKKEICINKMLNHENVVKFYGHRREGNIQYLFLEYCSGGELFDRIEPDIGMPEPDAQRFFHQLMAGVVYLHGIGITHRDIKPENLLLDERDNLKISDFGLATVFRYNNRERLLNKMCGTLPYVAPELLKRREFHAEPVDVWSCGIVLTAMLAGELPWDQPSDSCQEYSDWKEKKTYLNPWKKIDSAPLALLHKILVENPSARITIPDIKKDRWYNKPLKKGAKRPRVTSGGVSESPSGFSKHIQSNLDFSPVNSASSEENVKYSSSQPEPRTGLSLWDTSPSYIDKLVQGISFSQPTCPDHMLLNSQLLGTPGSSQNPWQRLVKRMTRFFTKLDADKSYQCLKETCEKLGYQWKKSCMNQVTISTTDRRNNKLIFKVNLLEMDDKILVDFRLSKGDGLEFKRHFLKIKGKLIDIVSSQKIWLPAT
Nature of the test: Inhibitory activity against Chk1.

For test [2], the target named is MAP kinase-activated protein kinase 2 (Homo sapiens, UniProt P49137). Nature of the test: Inhibitory activity against MAPKAP2.
For test [3], the target named is T2, Serine/threonine-protein kinase Sgk1 (Homo sapiens, UniProt O00141).
T2 sequence (O00141 whole entry): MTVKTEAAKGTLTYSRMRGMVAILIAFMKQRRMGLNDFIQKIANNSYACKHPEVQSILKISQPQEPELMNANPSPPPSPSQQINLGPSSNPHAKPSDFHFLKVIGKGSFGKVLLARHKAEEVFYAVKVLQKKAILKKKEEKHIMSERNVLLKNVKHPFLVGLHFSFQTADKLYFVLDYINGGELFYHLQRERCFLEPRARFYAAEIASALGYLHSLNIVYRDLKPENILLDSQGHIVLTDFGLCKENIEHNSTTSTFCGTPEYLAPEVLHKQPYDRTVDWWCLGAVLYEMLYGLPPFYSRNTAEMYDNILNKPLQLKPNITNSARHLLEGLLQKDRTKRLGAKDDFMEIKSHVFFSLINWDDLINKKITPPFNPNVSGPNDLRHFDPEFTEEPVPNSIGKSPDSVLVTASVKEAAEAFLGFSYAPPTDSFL
Nature of the test: Inhibitory activity against SGK.

For test [4], the target named is Serine/threonine-protein kinase Chk2 (Homo sapiens, UniProt O96017). Nature of the test: Inhibitory activity against Chk2.
Test [5] relates to HeLa. The experiment in a line: Antiproliferative activity against human HeLa cells by MTS assay. It counts as functional, cell-based. The essentials: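 p53-deficient human cervical cancer HeLa cells were treated with the test compound alone over varying concentrations. Proliferation was read out by MTS, and the antiproliferative EC50 was determined.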
For orientation: Tetrazolium assays rely on reduction of a dye to a coloured formazan, in cell work by metabolically active cells.

Test [6] deals with Proto-oncogene tyrosine-protein kinase Src (Homo sapiens, UniProt P12931). Nature of the test: Inhibitory activity against SRC.
The next test deals with Casein kinase II (Homo sapiens, UniProt P19784+P67870+P68400). The experiment in a line: Inhibitory activity against CK2. Type of test: protein-complex assay.
Test [7] has as its system HeLa. Nature of the test: Antiproliferative activity against human HeLa cells by MTS assay in the presence of doxorubicin. Type of test: functional, cell-based.
Test [8] deals with Cyclin-dependent kinase 1 (Homo sapiens, UniProt P06493). Nature of the test: Inhibitory activity against CDC2.
Test [9] concerns the target Epidermal growth factor receptor (Homo sapiens, UniProt P00533). Nature of the test: Inhibitory activity against EGFR.
In test [10] the target is Protein kinase C delta type (Homo sapiens, UniProt Q05655). Nature of the test: Inhibitory activity against PKC delta.
A further test deals with Angiopoietin-1 receptor (Homo sapiens, UniProt Q02763). Nature of the test: Inhibitory activity against Tie2.
Test [11] addresses Protein kinase C gamma type (Homo sapiens, UniProt P05129). Nature of the test: Inhibitory activity against PKC gamma.

Chain of Cyclin-dependent kinase 1 (P06493 whole entry): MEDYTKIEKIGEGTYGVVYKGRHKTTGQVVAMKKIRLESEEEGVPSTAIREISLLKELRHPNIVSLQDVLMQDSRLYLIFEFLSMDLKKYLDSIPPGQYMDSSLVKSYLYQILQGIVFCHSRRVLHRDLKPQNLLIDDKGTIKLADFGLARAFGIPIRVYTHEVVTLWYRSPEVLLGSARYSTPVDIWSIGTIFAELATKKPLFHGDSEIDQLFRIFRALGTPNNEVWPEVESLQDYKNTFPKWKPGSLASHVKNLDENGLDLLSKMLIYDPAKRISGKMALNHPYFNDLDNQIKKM
Chain of Proto-oncogene tyrosine-protein kinase Src (P12931 2-536 limits assumed): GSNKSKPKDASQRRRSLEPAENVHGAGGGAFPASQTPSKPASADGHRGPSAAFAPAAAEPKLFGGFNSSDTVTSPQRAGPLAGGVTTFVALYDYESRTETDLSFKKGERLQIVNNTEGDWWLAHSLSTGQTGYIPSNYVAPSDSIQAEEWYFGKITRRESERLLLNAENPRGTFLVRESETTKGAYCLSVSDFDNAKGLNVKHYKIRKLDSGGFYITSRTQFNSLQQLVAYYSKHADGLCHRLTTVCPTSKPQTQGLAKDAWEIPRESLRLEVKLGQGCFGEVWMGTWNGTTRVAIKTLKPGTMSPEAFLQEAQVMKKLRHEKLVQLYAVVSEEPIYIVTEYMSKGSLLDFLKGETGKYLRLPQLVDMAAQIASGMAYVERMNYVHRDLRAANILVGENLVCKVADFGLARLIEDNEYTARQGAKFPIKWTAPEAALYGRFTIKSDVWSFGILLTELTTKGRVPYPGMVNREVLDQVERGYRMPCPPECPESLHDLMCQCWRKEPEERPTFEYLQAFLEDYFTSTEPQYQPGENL
Chain of Serine/threonine-protein kinase Chk2 (O96017 whole entry): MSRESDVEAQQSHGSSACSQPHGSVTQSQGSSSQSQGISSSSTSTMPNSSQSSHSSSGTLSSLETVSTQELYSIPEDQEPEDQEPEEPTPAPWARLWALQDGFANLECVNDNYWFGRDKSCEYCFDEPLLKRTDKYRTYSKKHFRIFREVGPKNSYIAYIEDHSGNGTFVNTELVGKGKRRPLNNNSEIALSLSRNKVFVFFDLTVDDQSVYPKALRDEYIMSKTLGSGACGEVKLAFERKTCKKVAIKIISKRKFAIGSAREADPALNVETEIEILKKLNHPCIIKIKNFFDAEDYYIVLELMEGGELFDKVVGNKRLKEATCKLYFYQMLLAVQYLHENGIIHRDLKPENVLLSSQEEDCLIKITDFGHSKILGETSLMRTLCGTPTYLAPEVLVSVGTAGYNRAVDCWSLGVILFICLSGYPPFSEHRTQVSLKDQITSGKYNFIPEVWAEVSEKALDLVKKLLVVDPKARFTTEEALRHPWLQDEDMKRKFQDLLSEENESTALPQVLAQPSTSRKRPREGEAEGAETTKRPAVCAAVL
Chain of Casein kinase II (P67870 whole entry): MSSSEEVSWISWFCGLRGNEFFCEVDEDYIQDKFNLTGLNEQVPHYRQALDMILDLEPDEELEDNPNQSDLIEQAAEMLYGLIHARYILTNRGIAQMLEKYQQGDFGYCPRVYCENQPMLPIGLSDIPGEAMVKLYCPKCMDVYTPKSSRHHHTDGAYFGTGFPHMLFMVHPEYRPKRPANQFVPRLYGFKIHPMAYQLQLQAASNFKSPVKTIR
Chain of Casein kinase II (P68400 whole entry): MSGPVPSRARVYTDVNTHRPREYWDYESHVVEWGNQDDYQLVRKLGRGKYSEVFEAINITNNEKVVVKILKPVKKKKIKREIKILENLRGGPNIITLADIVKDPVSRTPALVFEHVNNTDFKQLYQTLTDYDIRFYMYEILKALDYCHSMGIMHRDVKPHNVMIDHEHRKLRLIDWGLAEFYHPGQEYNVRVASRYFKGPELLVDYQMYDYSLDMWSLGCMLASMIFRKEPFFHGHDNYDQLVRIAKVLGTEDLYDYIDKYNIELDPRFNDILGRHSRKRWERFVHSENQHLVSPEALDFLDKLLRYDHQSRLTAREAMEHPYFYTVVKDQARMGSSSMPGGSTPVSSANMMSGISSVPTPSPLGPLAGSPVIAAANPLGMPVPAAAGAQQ
Chain of Casein kinase II (P19784 whole entry): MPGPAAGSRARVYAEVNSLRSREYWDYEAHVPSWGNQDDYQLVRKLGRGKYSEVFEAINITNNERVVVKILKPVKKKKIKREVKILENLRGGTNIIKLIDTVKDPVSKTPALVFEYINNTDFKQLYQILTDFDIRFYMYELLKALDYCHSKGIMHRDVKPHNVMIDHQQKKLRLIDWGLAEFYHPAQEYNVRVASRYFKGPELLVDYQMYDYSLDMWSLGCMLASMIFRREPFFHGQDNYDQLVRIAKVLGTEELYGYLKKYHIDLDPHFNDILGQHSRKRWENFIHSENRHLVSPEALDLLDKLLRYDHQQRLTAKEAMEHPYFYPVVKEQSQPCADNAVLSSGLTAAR
Chain of Angiopoietin-1 receptor (Q02763 whole entry): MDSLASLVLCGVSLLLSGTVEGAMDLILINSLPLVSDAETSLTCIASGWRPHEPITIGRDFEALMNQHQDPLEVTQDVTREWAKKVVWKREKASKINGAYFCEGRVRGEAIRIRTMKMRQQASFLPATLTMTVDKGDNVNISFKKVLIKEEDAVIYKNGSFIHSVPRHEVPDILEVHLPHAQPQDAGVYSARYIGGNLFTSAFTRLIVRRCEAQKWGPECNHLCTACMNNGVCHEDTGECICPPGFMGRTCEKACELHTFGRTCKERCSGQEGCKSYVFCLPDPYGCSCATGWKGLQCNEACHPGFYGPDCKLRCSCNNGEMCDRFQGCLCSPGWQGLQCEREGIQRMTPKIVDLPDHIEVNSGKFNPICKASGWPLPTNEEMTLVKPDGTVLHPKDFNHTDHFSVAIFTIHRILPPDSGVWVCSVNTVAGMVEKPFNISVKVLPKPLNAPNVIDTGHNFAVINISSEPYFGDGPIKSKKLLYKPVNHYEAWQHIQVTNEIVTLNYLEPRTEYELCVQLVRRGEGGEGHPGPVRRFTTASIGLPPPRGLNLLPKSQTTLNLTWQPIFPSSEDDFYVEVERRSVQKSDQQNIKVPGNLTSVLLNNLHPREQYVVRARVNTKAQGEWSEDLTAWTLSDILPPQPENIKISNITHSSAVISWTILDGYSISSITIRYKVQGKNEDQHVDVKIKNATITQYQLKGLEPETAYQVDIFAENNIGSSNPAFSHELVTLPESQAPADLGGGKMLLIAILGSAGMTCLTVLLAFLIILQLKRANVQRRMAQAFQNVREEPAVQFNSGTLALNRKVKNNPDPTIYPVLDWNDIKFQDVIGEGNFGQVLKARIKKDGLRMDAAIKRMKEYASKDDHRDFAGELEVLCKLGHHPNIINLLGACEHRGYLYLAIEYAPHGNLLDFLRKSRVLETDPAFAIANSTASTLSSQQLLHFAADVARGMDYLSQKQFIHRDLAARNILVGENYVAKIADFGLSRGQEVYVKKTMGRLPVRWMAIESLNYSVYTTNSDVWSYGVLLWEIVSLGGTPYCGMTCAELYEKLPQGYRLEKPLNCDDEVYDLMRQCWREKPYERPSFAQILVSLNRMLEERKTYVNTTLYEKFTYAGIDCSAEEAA
Chain of Protein kinase C delta type (Q05655 whole entry): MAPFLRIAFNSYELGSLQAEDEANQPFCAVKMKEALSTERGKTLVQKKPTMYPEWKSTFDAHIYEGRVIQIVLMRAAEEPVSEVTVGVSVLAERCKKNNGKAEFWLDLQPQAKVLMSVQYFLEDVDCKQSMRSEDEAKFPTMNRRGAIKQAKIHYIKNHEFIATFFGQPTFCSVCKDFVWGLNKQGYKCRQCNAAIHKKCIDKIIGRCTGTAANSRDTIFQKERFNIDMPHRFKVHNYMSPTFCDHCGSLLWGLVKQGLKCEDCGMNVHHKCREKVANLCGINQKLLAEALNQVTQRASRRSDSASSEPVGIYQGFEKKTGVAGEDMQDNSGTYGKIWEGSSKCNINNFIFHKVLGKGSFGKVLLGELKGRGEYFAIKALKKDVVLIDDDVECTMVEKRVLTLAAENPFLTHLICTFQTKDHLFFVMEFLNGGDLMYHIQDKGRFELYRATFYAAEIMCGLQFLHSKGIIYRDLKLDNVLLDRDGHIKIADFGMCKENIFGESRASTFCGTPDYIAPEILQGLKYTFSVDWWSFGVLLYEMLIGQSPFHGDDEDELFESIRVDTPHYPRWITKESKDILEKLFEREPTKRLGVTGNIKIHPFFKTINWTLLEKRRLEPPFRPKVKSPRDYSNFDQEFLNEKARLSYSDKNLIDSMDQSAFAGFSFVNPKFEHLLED

For `COc1cc(-c2ccc3c(c2)NC(=O)/C3=C\c2cc[nH]c2)cc(OC)c1OC`, the IC50 in test [1] was above 10 µM. Still for that read-out and setting: next, `O=C1Nc2cc(-c3ccc(F)c(F)c3)ccc2/C1=C/c1cc[nH]c1`: above 10 µM; `COc1cc(-c2ccc3c(c2)NC(=O)/C3=C\c2[nH]c(C)cc2C)ccc1O`: 0.12 µM; `O=C1Nc2cc(-c3ccc(O)cc3)ccc2/C1=C/c1cc[nH]c1`: 0.029 µM. The same measure, in the same setting: next, `O=C1Nc2cc(-c3ccc(OC(F)(F)F)cc3)ccc2/C1=C/c1cc[nH]c1`: above 10 µM; `COc1cc(-c2ccc3c(c2)/C(=C/c2c[nH]c4c(C)cccc24)C(=O)N3)ccc1O`: 3.46 µM; `COc1cc(-c2ccc3c(c2)NC(=O)/C3=C\c2c[nH]c3nc(C#N)ccc23)ccc1O`: 0.445 µM. The same measure, in the same setting: the value for `COc1cc(-c2ccc3c(c2)NC(=O)/C3=C\c2[nH]c(C)c(CCO)c2C)ccc1O` was 0.047 µM. On to `COc1cc(-c2ccc3c(c2)/C(=C/c2c[nH]c4ccccc24)C(=O)N3)ccc1O`, for which the IC50 in [1] is above 50 µM. Molecule `COc1cc(-c2ccc3c(c2)NC(=O)/C3=C\C2CCCN2)ccc1O` (stereo unspecified) registered an IC50 in test [1] of 3.97 µM.

Turning to `COc1cc(O)ccc1-c1ccc2c(c1)NC(=O)/C2=C\c1cc[nH]c1`, the IC50 in test [1] turned out to be 0.01 µM. On to `COc1cc(-c2ccc3c(c2)NC(=O)/C3=C\c2c[nH]c3ncccc23)ccc1O`, for which the half-maximal inhibitory concentration (IC50) in test [2] is above 50 µM; in test [3], above 50 µM; in test [4] it was 22.7 µM; in test [6], 2.38 µM; on Casein kinase II it was 41.7 µM; in [1], 0.004 µM. In test [8], this molecule returned an IC50 of 0.454 µM. In addition, the results for the EC50 with HeLa [5] and in the test on HeLa [7] were 0.01 µM and 0.18 µM, respectively. The molecule `COc1cc(-c2ccc3c(c2)NC(=O)/C3=C\c2c[nH]c3ccccc23)ccc1O` came in with an IC50 in test [1] of 0.092 µM.

`COc1cc(-c2ccc3c(c2)NC(=O)/C3=C\c2cc[nH]c2)ccc1O` had an IC50 in test [1] of 0.025 µM. Still for that read-out and setting: next, `COc1cc(-c2ccc3c(c2)NC(=O)/C3=C\c2[nH]c(C)cc2C(C)C)ccc1O`: 3.46 µM; `COC(=O)CCc1c(C)[nH]c(/C=C2\C(=O)Nc3cc(-c4ccc(O)c(OC)c4)ccc32)c1C`: 0.075 µM. On to `COc1cc(-c2ccc3c(c2)NC(=O)/C3=C\c2ncc[nH]2)ccc1O`, for which the half-maximal inhibitory concentration (IC50) in test [9] is above 50 µM; in test [3] it was 1.5 µM; in test [4], 14.6 µM; in [6], above 50 µM; in test [10], above 50 µM; in test [1], 0.018 µM. Further, the half-inhibitory concentration (IC50) against Angiopoietin-1 receptor is 23.3 µM; in test [8] it was 0.251 µM; in test [11], above 50 µM. In [1], `COc1cc(-c2ccc3c(c2)NC(=O)/C3=C\c2c[nH]c3c(C)cccc23)ccc1O` yielded an IC50 of 1.31 µM. Regarding `Nc1ccc(-c2ccc3c(c2)NC(=O)/C3=C\c2cc[nH]c2)cc1`, the 50% inhibitory concentration (IC50) in test [1] came to 1.03 µM.

`COc1cc(-c2ccc3c(c2)/C(=C/c2cccc(OC)c2OC)C(=O)N3)ccc1O`: the IC50 in test [1] was above 50 µM. Same read-out and setting: next, `Cc1ccc(-c2ccc3c(c2)NC(=O)/C3=C\c2cc[nH]c2)cc1`: above 10 µM. Take `COc1cc(-c2ccc3c(c2)NC(=O)/C3=C\c2ccc[nH]2)ccc1O`: the concentration for half-maximal inhibition (IC50) is above 50 µM in test [2]; above 50 µM in test [9]; above 50 µM in [3]; 21.7 µM in [4]; above 50 µM in test [6]; above 50 µM against Casein kinase II. Besides, the IC50 (in test [10]; on Angiopoietin-1 receptor; in test [8]; in [11]) was above 50 µM in each case.

Consider `COc1cc(-c2ccc3c(c2)NC(=O)/C3=C\c2cccc(OC)c2OC)ccc1O`, for which the half-maximal inhibitory concentration (IC50) in test [1] was above 50 µM. The molecule `COc1cc(-c2ccc3c(c2)/C(=C/c2ccc[nH]2)C(=O)N3)ccc1O` gave a concentration for half-maximal inhibition (IC50) in [1] of 2.84 µM.

As for `COc1cc(-c2ccc3c(c2)NC(=O)/C3=C\c2[nH]c(C)cc2-c2ccccc2)ccc1O`, the half-inhibitory concentration (IC50) in [1] is above 10 µM. The same measure, in the same setting: the value for `COc1cc(-c2ccc3c(c2)NC(=O)/C3=C\c2[nH]c(C)c(CN(C)C)c2C(C)C)ccc1O` was 1.28 µM.

Usually IC50 stands for the concentration needed to halve the response being measured. A lower IC50 goes with greater potency in that assay. For orientation: EC50 means the midpoint of the concentration-response curve.
